Series [1] in a line: Zeta potential of peptide-DNA polyplexes. The conditions noted are these: positive (+ mV); peptide-DNA polyplex 0.5 nmol peptide per µg DNA, 5 mM Hepes, pH 7.4 (footnote), mean of ten measurements. Format: physicochemical. The procedure, abridged: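 Polyplex was made in 5 mM Hepes at 30 µg/ml DNA with 15 nmol/ml peptide. Zeta potential was read on a ZetaPlus instrument straight after QELS particle sizing at a 90° scatter angle, as the mean of ten measurements.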

Series [2] concerns CHO cells. The series can be described thus: In vitro gene transfer. Format: cell-based. To be noted: 10 µg pGL3, luciferase at 24 hrs, Fig. 5. The procedure, abridged:
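Cells: CHO, 5 × 10^5 per 35 mm well, grown to about 50% confluency in MEM with 2 or 10% FBS, 1 mM sodium pyruvate and pen/strep. Polyplexes: peptide and pGL3 at 0.1–0.75 nmol peptide per µg DNA, in HBM (5 mM Hepes, 0.27 M mannitol, pH 7.5). Triplicate wells, 24 h. Luciferase RLU were converted to fmol by standard curve and normalized to mg protein (BCA).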

The subject of series [3] is Erythrocytes. Nature of the series: RBC hemolysis assay. Format: cell-based, mice. The conditions noted are these: peptide DNA polyplexes (1.5 nmols and 7.5 µg pGL3), pH 7.4, Fig. 4C. The procedure, abridged:
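Erythrocytes from male ICR mouse heart blood (heparinized) were washed three times in 0.15 M PBS pH 7.4 and diluted to 1.5 × 10^8 cells/ml. 7.5 × 10^6 cells were added to the polyplexes (1.5 nmol peptide, 7.5 µg pGL3) in triplicate and held 1 h at 37°C, then filtered. Filtrate Abs410 nm was expressed against 100% lysis with water replacing PBS.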

Series [4] has as its system HepG2, 3T3, and CHO cells. Nature of the series: In vitro gene transfer. Format: cell-based. The conditions noted are these: 0.5 nmol peptide per µg pGL3, 10 µg pGL3, luciferase at 24 hrs, Fig. 6. The procedure, abridged: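 Plating: HepG2, CHO or 3T3, 5 × 10^5 cells per 35 mm well, about 50% confluent. Transfection: 10 µg pGL3 polyplex (0.5 nmol peptide/µg DNA, 30 µg/ml DNA in 5 mM Hepes/0.27 M mannitol pH 7.5), added dropwise in triplicate for 24 h in MEM with 2 or 10% FBS. Read-out: lysate luciferase (0.5 mM D-luciferin injection, 10 s integration) as fmol per mg protein, mean ± SD of triplicates.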

“Also recorded” adds a separate entry of the source.

“(Acr-Arg)3-C-CWKKGIGAVLKVLTTGLPALISLIKRKRQQ (disulfide) [poly(Acr-Arg)3-SS-melittin]”: in series [1], the “Zeta Potential” value is recorded as 29 ± 4.5 mV.

For “(Acr-Arg)4-C-CWKKGIGAVLKVLTTGLPALISLIKRKRQQ (disulfide) [poly(Acr-Arg)4-SS-melittin]”, in series [1], the “Zeta Potential” value is 29 ± 2.6 mV. The “Gene expression, fold greater than poly(Acr-Arg)4-Mal-melittin” value in series [2] is recorded as “approximately 1000 fold”. The “Hemolytic activity when combined with pGL3” value in series [3] is listed as “completely neutralized; also recorded: non hemolytic”. Turning to “W(Lys(Ac)-Arg)4-C-CWKKGIGAVLKVLTTGLPALISLIKRKRQQ (disulfide) [poly(Lys(Ac)-Arg)4-SS-melittin]”, in series [1], the “Zeta Potential” value is listed as 20 ± 2.9 mV. Consider “(CWKKGIGAVLKVLTTGLPALISLIKRKRQQ)2 (disulfide) [Dimeric-melittin]”, for which the “Gene transfer, fold lower than poly(Acr-Arg)2–4-SS-melittin” value in series [4] was 10–100 fold. On to “(Acr-Arg)2-C-CWKKGIGAVLKVLTTGLPALISLIKRKRQQ (disulfide) [poly(Acr-Arg)2-SS-melittin]”, for which the “Zeta Potential” value in series [1] is listed as 25 ± 2.2 mV.

The values above are taken from article PMC2813064 (Bioconjugate chemistry, 2010).
